The record followed here is ChEMBL document CHEMBL3392953, “Synthesis and biological evaluation of furanoallocolchicinoids” (J Med Chem, 2015).

Data set [1] deals with ASPC1. Put plainly: Induction of apoptosis in human AsPC1 cells assessed as cell fractionation level at 200 nM after 72 hrs by Hoechst 33342 and mitotracker red staining based confocal microscopy. It is filed as functional. Summed up:
(§1)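 AsPC-1 cells grown overnight on coverslips, then cultured 72 h with compound at various concentrations in complete medium. Hoechst 33342 and MitoTracker Red added for 1 h; cells fixed in 1% paraformaldehyde, mounted in Mowiol, and examined by confocal microscopy for nuclear and mitochondrial morphology.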

For a further data set, the system named is Jurkat. Description: Growth inhibition of human Jurkat cells at 100 uM after 72 hrs by MTT assay. It is filed as functional. The settings on record: read-out: GI.
The test system of data set [2] is ASPC1. Description: Induction of cell cycle arrest in human AsPC1 cells assessed as G1/G2 phase ratio at 200 nM after 72 hrs by propidium iodide staining based flow cytometry (reference value: 1.9). It is filed as functional.
For data set [3], the system named is Mus musculus. Description: Toxicity in mouse MMTV-Wnt-1 cells implanted C57BL/6 mouse assessed as induction of behavior changes at 0.4 mg/kg, iv once weekly for four weeks. It is filed as organism-based. Details: dose 0.4 mg/kg, route intravenous. To be noted: in vivo. Summed up: (§2)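 C57BL/6 mice, 6–8 wk, inoculated subcutaneously with Wnt-1 tumor cells in 50 µl PBS into left inguinal fat pad under anesthesia. Treatment started at day 27 in mice with palpable tumors (n=7 per group). Compound in 200 µl saline given i.v. into orbital sinus at days 27, 34, 41, 48; controls received saline. Tumors measured by caliper twice weekly, volume (W²×L)/2. Study ended day 51.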

The subject of data set [4] is Mus musculus. Put plainly: Antitumor activity against mouse MMTV-Wnt-1 cells implanted in C57BL/6 mouse assessed as reduction in tumor volume at 0.4 mg/kg, iv once weekly for four weeks. Details: dose 0.4 mg/kg. It is filed as functional, organism-based. Summed up:
as §2

Data set [5] deals with HEK293. Put plainly: Induction of cell cycle arrest in HEK293 cells assessed as accumulation at G1 phase at 200 nM after 72 hrs by propidium iodide staining based flow cytometry (reference value: 76 +/ 5%). Format: functional, Homo sapiens.
The nature of data set [6]: Induction of apoptosis in mouse W1308 cells 200 nM after 72 hrs by propidium iodide staining based flow cytometry (reference value: 0.3 +/ 0.1). Format: functional.
Data set [7] in a line: Induction of cell cycle arrest in mouse W1308 cells assessed as accumulation at G1 phase at 200 nM after 72 hrs by propidium iodide staining based flow cytometry (reference value: 43 +/ 2%). Format: functional.
Data set [8] has as its system HEK293. Put plainly: Induction of apoptosis in HEK293 cells at 200 nM after 72 hrs by propidium iodide staining based flow cytometry (reference value: 3 +/- 1%). It is filed as functional, Homo sapiens.
The test system of data set [9] is HEK293. Put plainly: Cytotoxicity against HEK293 cells after 72 hrs by MTT assay. Format: functional, cell-based. The settings on record: Homo sapiens, HEK293, 72 h. Summed up: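 Cells seeded at 3x10^5 cells/mL 24 h before assay (HEK293, AsPC-1 in DMEM; Jurkat, W1308 in RPMI-1640; 10% FCS, 2-ME). Tenfold dilutions from […] to 1 nM added; untreated cells as controls. 72 h incubation, MTT 250 µg/ml added for last 6 h, formazan dissolved in DMSO, OD read. IC50 from titration curves; inhibition index = 1 − OD(treated)/OD(control).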

Data set [10] can be described thus: Growth inhibition of mouse W1308 cells at 100 uM after 72 hrs by MTT assay. Format: functional. To be noted: W1308, 72 h, read-out: GI.
Data set [11] concerns Mus musculus. Description: Toxicity in mouse MMTV-Wnt-1 cells implanted C57BL/6 mouse assessed as induction of weight loss at 0.4 mg/kg, iv once weekly for four weeks. Format: organism-based. Details: dose 0.4 mg/kg, route intravenous. The settings on record: in vivo. Summed up: as §2
The subject of data set [12] is ASPC1. Description: Induction of apoptosis in human AsPC1 cells assessed as double nucleated cells level at 200 nM after 72 hrs by Hoechst 33342 and mitotracker red staining based confocal microscopy. It is filed as functional, cell-based. A digest of the protocol:
as §1

Data set [13] has as its system ASPC1. Description: Induction of cell cycle arrest in human AsPC1 cells assessed as accumulation at G1 phase at 200 nM after 72 hrs by propidium iodide staining based flow cytometry (reference value: 65 +/ 3%). Format: functional.

Each structure is given as a SMILES string. Activity calls are given as the source filed them. The rule behind the calls is not given here.

As to `COc1cc2c(c(OC)c1OC)-c1cc3cc(CO)oc3cc1[C@@H](NC(C)=O)CC2`, the result in the data set with ASPC1 [1] and with ASPC1 [12] was Active. Besides, the inhibition of growth at 100 µM (with Jurkat; in data set [10]) was 60% in each case. Further, the Ratio in the data set with ASPC1 [2] is given as 0.7. The Activity entry is recorded as “Non-toxic” in the data set with Mus musculus [3]; 22% in the data set with HEK293 [5]; 2.3% in data set [6]; 18% in data set [7]; 6% with HEK293 [8]; “Non-toxic” in the data set with Mus musculus [11]. In the data set with ASPC1 [13], the Activity came out at 27%. For the same molecule, the “growth inhibition (GI)” value in the data set with Mus musculus [4] was “Active”. In the data set with HEK293 [9], this molecule came in with a concentration for half-maximal inhibition (IC50) of less than 20 nM.
